The record followed here is ChEMBL document CHEMBL3045749, “Antifeedant and insecticide properties of a limonoid from Melia azedarach (Meliaceae) with potential use for pest management” (2003).

Broadly, the mortality is the share of the test organisms that died.

Active and inactive are the calls of the source. The rule behind the calls is not given here.

Assay [1] concerns Epilachna. Briefly: Antifeedant activity against third-instar larval stage of Epilachna paenulata infested cucurbita maxima leaves assessed as decrease in food consumption at 0.25 to 4 ug/cm2 measured after 6 days by no choice leaf disk assay relative to untreated control. It is filed as functional, organism-based. An outline of the steps: (§1)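 No-choice test: four third-instar E. paenulata larvae per Petri dish fed C. maxima leaves (renewed every 48 h) with known amounts of compound or solvent applied by syringe. Six replicates per treatment, plus unfed starved controls. Leaf consumption, body weight and mortality recorded every 24 h.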

In assay [2] the test system is Epilachna. Nature of the assay: Antifeedant activity against third-instar larval stage of Epilachna paenulata infested cucurbita maxima leaves assessed as decrease in food consumption at 0.25 to 4 ug/cm2 measured after 48 hr by no choice leaf disk assay relative to untreated control. It counts as functional, organism-based. In outline: as §1
Assay [3] relates to Epilachna. Briefly: Antifeedant activity against third-instar larval stage of Epilachna paenulata infested cucurbita maxima leaves assessed as increase in larval mortality measured at 96 hr by no choice leaf disk assay. It is filed as functional. An outline of the steps: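 Same no-choice setup (four third-instar larvae per dish, treated C. maxima leaves renewed every 48 h, six replicates, mortality scored every 24 h). LD50 derived by probit analysis of mortality at 96 h.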

Assay [4] concerns Epilachna. Nature of the assay: Antifeedant activity against third-instar larval stage of Epilachna paenulata infested cucurbita maxima leaves assessed as feeding reduction after 24 hr by leaf disk choice assay. It is filed as functional. In outline: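 Leaf-disk choice test: two C. maxima seedling cotyledons in a Petri dish under a glass disk with two 1 cm² holes. One third-instar larva placed equidistant from treated and solvent-control disks, fed 24 h. Area eaten estimated visually by quarters, always by the same operator. AI% = (1 − T/C) × 100; Wilcoxon signed paired rank test, α = 0.05.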

The subject of assay [5] is Epilachna. Nature of the assay: Antifeedant activity against third-instar larval stage of Epilachna paenulata infested cucurbita maxima leaves assessed as decrease in food consumption at 0.25 to 4 ug/cm2 measured after 24 hr by no choice leaf disk assay relative to untreated control. It counts as functional, organism-based. An outline of the steps:
as §1

Assay [6] deals with Epilachna. Briefly: Antifeedant activity against third-instar larval stage of Epilachna paenulata infested cucurbita maxima leaves assessed as larval mortality at 0.25 to 4 ug/cm2 measured after 24 hr by no choice leaf disk assay relative to untreated control. It is filed as functional. In outline:
as §1

The subject of assay [7] is Epilachna. Nature of the assay: Antifeedant activity against third-instar larval stage of Epilachna paenulata infested cucurbita maxima leaves assessed as decrease in larval weight gain at 1 to 4 ug/cm2 measured after 96 hr by no choice leaf disk assay relative to untreated control. It counts as functional, organism-based. An outline of the steps: as §1
Assay [8] deals with Epilachna. Nature of the assay: Antifeedant activity against third-instar larval stage of Epilachna paenulata infested cucurbita maxima leaves assessed as decrease in larval weight gain at 0.25 to 4 ug/cm2 measured after 144 hr by no choice leaf disk assay relative to untreated control. It counts as functional, organism-based. In outline: as §1

With `C/C=C(\C)C(=O)O[C@H]1C[C@@H](OC(C)=O)[C@@]2(C(=O)OC)CO[C@H]3[C@@H](O)[C@@](C)([C@]45O[C@@]4(C)[C@@H]4C[C@H]5O[C@@H]5OC=C[C@@]54O)[C@H]4[C@]1(CO[C@]4(O)C(=O)OC)[C@@H]32` [AZADIRACHTIN A], the result in the assay on Epilachna [1] and with Epilachna [2] was Active. For the same compound, the LD50 in the assay with Epilachna [3] is listed as 1.24 microg/cm2. In the assay with Epilachna [4], the ED50 is 0.72 microg/cm2. Also, the outcome in the assay with Epilachna [5] was inactive.

In the case of `CC(=O)O[C@@H]1C[C@H](O)[C@@]23CO[C@@H](O)[C@]1(C)[C@@H]2C[C@@H](O)[C@]1(C)[C@@H]3C(=O)[C@H](OC(C)=O)[C@@]2(C)[C@H](c3ccoc3)C[C@H]3O[C@]321` [TOOSENDANIN], the ED50 in the assay with Epilachna [4] was 3.69 microg/cm2.

Take `CC(=O)O[C@@H]1C[C@H](O)[C@@]23COC(O)[C@]1(C)[C@@H]2C[C@@H](O)[C@]1(C)[C@@H]3[C@H](O)C(=O)[C@@]2(C)[C@H](c3ccoc3)C[C@H]3O[C@@]312` (stereo partly drawn) [MELIARTENIN]: the result with Epilachna [1], in the assay with Epilachna [7], in the assay on Epilachna [8] and in the assay on Epilachna [5] was Active. The mortality with Epilachna [6] was 20%. In addition, the LD50 in the assay on Epilachna [3] was 0.76 microg/cm2. In the assay with Epilachna [4], the ED50 turned out to be 0.8 microg/cm2.
